The results in this text go back to ChEMBL document CHEMBL4725234, “Structure-activity relationship analyses of fusidic acid derivatives highlight crucial role of the C-21 carboxylic acid moiety to its anti-mycobacterial activity” (Bioorg Med Chem, 2020).

The test system of one test is CHO-K1. Put plainly: Cytotoxicity against CHOK1 cells assessed as reduction in cell viability. In kind it is cell-based. As to conditions: Cricetulus griseus.
Test [1] deals with Mycobacterium tuberculosis. Briefly: Antimycobacterial activity against Mycobacterium tuberculosis H37Rv. In kind it is functional. The method, boiled down: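 Drug-sensitive M. tuberculosis H37Rv grown in a glycerol-containing medium; MIC99 is the minimum concentration that inhibits growth of 99% of the bacterial population.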

Converted amounts (≈) assume the structure as drawn.

As to `CC(=O)O[C@H]1C[C@@]2(C)[C@@H](C[C@@H](O)[C@H]3[C@@]4(C)CC[C@@H](O)[C@@H](C)[C@@H]4CC[C@@]32C)/C1=C(\CCC=C(C)C)C(=O)NNC(=O)c1cccs1`, in the test on CHO-K1, the IC50 (usually the midpoint of a concentration-inhibition curve) came out at 78.8 µM. Further, the MIC99 (commonly the lowest concentration that inhibits either 99% of growth or 99% of the strains tested, depending on the study) in test [1] worked out at 40 µM (≈ 25.6 µg/mL).
With `CO[C@H]1C[C@@]2(C)[C@@H](C[C@@H](O)[C@H]3[C@@]4(C)CC[C@@H](O)[C@@H](C)[C@@H]4CC[C@@]32C)/C1=C(\CCC=C(C)C)C(=O)O`, in the test on CHO-K1, the IC50 was determined as 29 µM. In addition, the MIC99 in test [1] is 18.7 µM (≈ 9.14 µg/mL).
For the compound `CC(=O)O[C@H]1C[C@@]2(C)[C@@H](C[C@@H](O)[C@H]3[C@@]4(C)CC[C@@H](O)[C@@H](C)[C@@H]4CC[C@@]32C)/C1=C(\CCC=C(C)C)c1nc(C)no1`, the IC50 with CHO-K1 turned out to be 47.8 µM. Also, the MIC99 in test [1] is greater than 125 µM.
For `CC(=O)O[C@H]1C[C@@]2(C)[C@@H](C[C@@H](O)[C@H]3[C@@]4(C)CC[C@@H](O)[C@@H](C)[C@@H]4CC[C@@]32C)/C1=C(\CCC=C(C)C)c1n[nH]c(=O)o1` the same measures were 82 µM and 80 µM (≈ 44.5 µg/mL).
As to `CC(=O)O[C@H]1C[C@@]2(C)[C@@H](C[C@@H](O)[C@H]3[C@@]4(C)CC[C@@H](O)[C@@H](C)[C@@H]4CC[C@@]32C)/C1=C(\CCC=C(C)C)C(=O)NNS(=O)(=O)c1ccc(Cl)cc1`, in the test with CHO-K1, the IC50 came out at 53.2 µM. Moreover, the MIC99 in test [1] is greater than 125 µM.
Turning to `CCCS(=O)(=O)NNC(=O)/C(CCC=C(C)C)=C1\[C@@H](OC(C)=O)C[C@@]2(C)[C@H]1C[C@@H](O)[C@H]1[C@@]3(C)CC[C@@H](O)[C@@H](C)[C@@H]3CC[C@@]12C`, the concentration for half-maximal inhibition (IC50) with CHO-K1 was found to be 79.7 µM. In test [1], this compound came in with an MIC99 of 40 µM (≈ 25.5 µg/mL).
For `CC(=O)O[C@H]1C[C@@]2(C)[C@@H](C[C@@H](O)[C@H]3[C@@]4(C)CC[C@@H](O)[C@@H](C)[C@@H]4CC[C@@]32C)/C1=C(\CCC=C(C)C)c1n[nH]c(=S)o1`, the IC50 with CHO-K1 worked out at 70 µM. The compound also showed an MIC99 in test [1] of 80 µM (≈ 45.8 µg/mL).
For the compound `CC(=O)O[C@H]1C[C@@]2(C)[C@@H](C[C@@H](O)[C@H]3[C@@]4(C)CC[C@@H](O)[C@@H](C)[C@@H]4CC[C@@]32C)/C1=C(\CCC=C(C)C)C(=O)Nc1nn[nH]n1`, the IC50 with CHO-K1 was greater than 171 µM. Moreover, the MIC99 in test [1] is 40 µM (≈ 23.4 µg/mL).
The like results for `CC(=O)O[C@H]1C[C@@]2(C)[C@@H](C[C@@H](O)[C@H]3[C@@]4(C)CC[C@@H](O)[C@@H](C)[C@@H]4CC[C@@]32C)/C1=C(\CCC=C(C)C)C(=O)NNS(C)(=O)=O` were, in that order, 92.2 µM and 10 µM (≈ 6.09 µg/mL).
Take `CC(=O)O[C@H]1C[C@@]2(C)[C@@H](C[C@@H](O)[C@H]3[C@@]4(C)CC[C@@H](O)[C@@H](C)[C@@H]4CC[C@@]32C)/C1=C(\CCC=C(C)C)C(=O)NS(=O)(=O)c1ccc(F)c(F)c1`: in the test with CHO-K1, the IC50 stood at 81.4 µM. For the same compound, in test [1], the MIC99 worked out at 20 µM (≈ 13.8 µg/mL).
The like results for `CC(=O)O[C@H]1C[C@@]2(C)[C@@H](C[C@@H](O)[C@H]3[C@@]4(C)CC[C@@H](O)[C@@H](C)[C@@H]4CC[C@@]32C)/C1=C(\CCC=C(C)C)C(=O)NN` were, in that order, 112 µM and 40 µM (≈ 21.2 µg/mL).
For the compound `CC(C)=CCC/C(C(=O)NNS(C)(=O)=O)=C1/[C@@H](O)C[C@@]2(C)[C@H]1C[C@@H](O)[C@H]1[C@@]3(C)CC[C@@H](O)[C@@H](C)[C@@H]3CC[C@@]12C`, the IC50 in the test on CHO-K1 came to 32 µM. Further, the MIC99 in test [1] is 40 µM (≈ 22.7 µg/mL).
As for `CC(=O)O[C@H]1C[C@@]2(C)[C@@H](C[C@@H](O)[C@H]3[C@@]4(C)CC[C@@H](O)[C@@H](C)[C@@H]4CC[C@@]32C)/C1=C(\CCC=C(C)C)C(N)=O`, in the test on CHO-K1, the half-maximal inhibitory concentration (IC50) was 113 µM. This compound also registered an MIC99 in test [1] greater than 125 µM.
On to `CCCCCCCCCCCCNC(=O)/C(CCC=C(C)C)=C1\[C@@H](OC(C)=O)C[C@@]2(C)[C@H]1C[C@@H](O)[C@H]1[C@@]3(C)CC[C@@H](O)[C@@H](C)[C@@H]3CC[C@@]12C`, for which the IC50 with CHO-K1 was greater than 146 µM. This compound had an MIC99 in test [1] greater than 125 µM.
For `CC(=O)O[C@H]1C[C@@]2(C)[C@@H](C[C@@H](O)[C@H]3[C@@]4(C)CC[C@@H](O)[C@@H](C)[C@@H]4CC[C@@]32C)/C1=C(\CCC=C(C)C)C(=O)NNS(=O)(=O)c1ccc(C)cc1`, the IC50 in the test with CHO-K1 was 48.2 µM. In test [1], this compound yielded an MIC99 greater than 125 µM.
For `CCCCCCCCCCCCCCCCNC(=O)/C(CCC=C(C)C)=C1\[C@@H](OC(C)=O)C[C@@]2(C)[C@H]1C[C@@H](O)[C@H]1[C@@]3(C)CC[C@@H](O)[C@@H](C)[C@@H]3CC[C@@]12C` the same measures were greater than 135 µM and greater than 125 µM.
With `CC(=O)O[C@H]1C[C@@]2(C)[C@@H](C[C@@H](O)[C@H]3[C@@]4(C)CC[C@@H](O)[C@@H](C)[C@@H]4CC[C@@]32C)/C1=C(\CCC=C(C)C)C(=O)O` [FUSIDIC ACID], the IC50 in the test with CHO-K1 is greater than 194 µM. In test [1], this compound displayed an MIC99 of 0.6 µM (≈ 0.31 µg/mL).
Turning to `CCCCS(=O)(=O)NNC(=O)/C(CCC=C(C)C)=C1\[C@@H](OC(C)=O)C[C@@]2(C)[C@H]1C[C@@H](O)[C@H]1[C@@]3(C)CC[C@@H](O)[C@@H](C)[C@@H]3CC[C@@]12C`, in the test on CHO-K1, the IC50 came out at 49.9 µM. Further, the MIC99 in test [1] is greater than 125 µM.
As to `CC(=O)O[C@H]1C[C@@]2(C)[C@@H](C[C@@H](O)[C@H]3[C@@]4(C)CC[C@@H](O)[C@@H](C)[C@@H]4CC[C@@]32C)/C1=C(\CCCC(C)C)C(=O)NNS(C)(=O)=O`, the IC50 in the test on CHO-K1 amounted to 97.8 µM. Besides, the MIC99 in test [1] came to 10 µM (≈ 6.11 µg/mL).
For `CC(=O)O[C@H]1C[C@@]2(C)[C@@H](C[C@@H](O)[C@H]3[C@@]4(C)CC/C(=N\O)[C@@H](C)[C@@H]4CC[C@@]32C)/C1=C(\CCC=C(C)C)C(=O)O` the same measures were 164 µM and 2.5 µM (≈ 1.32 µg/mL).
Regarding `CCCCCCCCCCCCCCNC(=O)/C(CCC=C(C)C)=C1\[C@@H](OC(C)=O)C[C@@]2(C)[C@H]1C[C@@H](O)[C@H]1[C@@]3(C)CC[C@@H](O)[C@@H](C)[C@@H]3CC[C@@]12C`, the IC50 in the test on CHO-K1 was greater than 140 µM. This compound yielded an MIC99 in test [1] greater than 125 µM.
The like results for `CC(=O)O[C@H]1C[C@@]2(C)[C@@H](C[C@@H](O)[C@H]3[C@@]4(C)CC[C@@H](O)[C@@H](C)[C@@H]4CC[C@@]32C)/C1=C(\CCC=C(C)C)C(=O)NS(=O)(=O)c1ccccc1` were, in that order, 96.1 µM and greater than 125 µM.
Consider `CCS(=O)(=O)NNC(=O)/C(CCC=C(C)C)=C1\[C@@H](OC(C)=O)C[C@@]2(C)[C@H]1C[C@@H](O)[C@H]1[C@@]3(C)CC[C@@H](O)[C@@H](C)[C@@H]3CC[C@@]12C`, for which the IC50 in the test with CHO-K1 is 77.3 µM. This compound also registered an MIC99 in test [1] of 40 µM (≈ 24.9 µg/mL).
As for `CC(=O)O[C@H]1C[C@@]2(C)[C@@H](C[C@@H](O)[C@H]3[C@@]4(C)CC[C@@H](O)[C@@H](C)[C@@H]4CC[C@@]32C)/C1=C(\CCC=C(C)C)c1nc(-c2ccc(F)cc2)no1`, the IC50 in the test on CHO-K1 worked out at 77.4 µM. Also, in test [1], the MIC99 was greater than 125 µM.
The like results for `CCc1noc(/C(CCC=C(C)C)=C2\[C@@H](OC(C)=O)C[C@@]3(C)[C@H]2C[C@@H](O)[C@H]2[C@@]4(C)CC[C@@H](O)[C@@H](C)[C@@H]4CC[C@@]23C)n1` were, in that order, 71.7 µM and greater than 125 µM.
`CC(=O)O[C@H]1C[C@@]2(C)[C@@H](C[C@@H](O)[C@H]3[C@@]4(C)CC[C@@H](O)[C@@H](C)[C@@H]4CC[C@@]32C)/C1=C(\CCC=C(C)C)C(=O)NS(C)(=O)=O`: the IC50 in the test on CHO-K1 is greater than 169 µM. For the same compound, the MIC99 in test [1] came out at 80 µM (≈ 47.5 µg/mL).
For the compound `CCCCCCC(=O)O[C@@H]1CC[C@@]2(C)[C@@H](CC[C@@]3(C)[C@H]2[C@H](O)C[C@H]2/C(=C(\CCC=C(C)C)C(=O)O)[C@@H](OC(C)=O)C[C@@]23C)[C@@H]1C`, the IC50 in the test with CHO-K1 was 36.2 µM. Further, in test [1], the MIC99 was determined as 5 µM (≈ 3.14 µg/mL).
For `CCCc1noc(/C(CCC=C(C)C)=C2\[C@@H](OC(C)=O)C[C@@]3(C)[C@H]2C[C@@H](O)[C@H]2[C@@]4(C)CC[C@@H](O)[C@@H](C)[C@@H]4CC[C@@]23C)n1` the same measures were 68.2 µM and 80 µM (≈ 46.6 µg/mL).
`CCO[C@H]1C[C@@]2(C)[C@@H](C[C@@H](O)[C@H]3[C@@]4(C)CC[C@@H](O)[C@@H](C)[C@@H]4CC[C@@]32C)/C1=C(\CCC=C(C)C)C(=O)O`: in the test with CHO-K1, the IC50 is 48.1 µM. Moreover, in test [1], the MIC99 came to 0.8 µM (≈ 0.402 µg/mL).
